Assay results published in ChEMBL document CHEMBL1148541, “Biological evaluation of 1-alkyl-3-phenylthioureas as orally active HDL-elevating agents” (Bioorg Med Chem Lett, 2006).

What was measured:
Rattus norvegicus [1] = test: Increase of HDL level in cholesterol-fed male rats by FPLC method at 62 mg/kg/day relative to control; type: functional
Method in brief: (§1)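 Groups of six male Sprague–Dawley rats on a cholesterol diet received drug in the diet, ad libitum, for 8 days. Serum lipoproteins separated by FPLC, adapted for robotic automation, and cholesterol quantitated enzymatically by colorimetry. HDL given as % change versus untreated controls, with significance set at p < 0.05.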

Rattus norvegicus [2] = test: Triglyceride level in cholesterol-fed male rats at 62 mg/kg/day relative to control; type: functional
Method in brief: (§2)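 Male Sprague–Dawley rats on a cholesterol diet, in groups of six, received the compound in the diet ad libitum for 8 days. Serum triglycerides are expressed as % change relative to untreated controls, with significance at p < 0.05 versus controls.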

Rattus norvegicus [3] = test: Increase of Apolipoprotein A-I level in cholesterol-fed male rats at 62 mg/kg/day relative to control; type: functional
Method in brief: (§3)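 Drug mixed into diet, fed ad libitum for 8 days to groups of six male Sprague–Dawley rats on a cholesterol diet. Serum Apo A-I measured by SDS–polyacrylamide gel electrophoresis or by rat competition ELISA. Reported as % change versus untreated controls, with significance set at p < 0.05.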

Rattus norvegicus [4] = test: Weight gain in cholesterol-fed male rats at 62 mg/kg/day relative to control; type: functional
Method in brief: (§4)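 Groups of six male Sprague–Dawley rats on a cholesterol diet received the compound in the diet, ad libitum, over 8 days. Body weight gain is reported as % change relative to untreated controls.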

Rattus norvegicus [5] = test: Increase of total cholesterol level in cholesterol-fed male rats at 62 mg/kg/day relative to control; type: functional
Method in brief: (§5)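 Dietary (ad libitum) dosing of groups of six male Sprague–Dawley rats on a cholesterol diet for 8 days. Serum total cholesterol was quantitated enzymatically by a colorimetric method and expressed as % change relative to untreated controls, with significance at p < 0.05.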

Rattus norvegicus [6] = species on record: Rattus norvegicus; test: Increase in liver enzyme Alkaline phosphatase; type: functional; set-up: concentration or dose not given beside the values
Rattus norvegicus [7] = test: Increase of HDL level in cholesterol-fed male rats by ultracentrifugation method at 62 mg/kg/day relative to control; type: functional
Method in brief: (§6)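 Cholesterol-fed male Sprague–Dawley rats, six per group, given drug in the diet ad libitum for 8 days. Serum lipoproteins separated by classical ultracentrifugation and HDL cholesterol measured by an enzymatic colorimetric method. Expressed as % change versus untreated controls, with significance set at p < 0.05.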

Rattus norvegicus [8] = test: Triglyceride level in cholesterol-fed male rats at 55 mg/kg/day relative to control; type: functional; method in brief: as §2
Rattus norvegicus [9] = species on record: Rattus norvegicus; test: Increase in liver enzyme Alanine aminotransferase; type: functional
Rattus norvegicus [10] = test: Weight gain in cholesterol-fed male rats at 55 mg/kg/day relative to control; type: functional; method in brief: as §4
Rattus norvegicus [11] = test: Increase of HDL level in cholesterol-fed male rats by ultracentrifugation method at 55 mg/kg/day relative to control; type: functional; method in brief: as §6
Rattus norvegicus [12] = test: Increase of total cholesterol level in cholesterol-fed male rats at 55 mg/kg/day relative to control; type: functional; method in brief: as §5
Rattus norvegicus [13] = species on record: Rattus norvegicus; test: Increase in liver enzyme Aspartate aminotransferase; type: functional; set-up: concentration or dose not given beside the values
Rattus norvegicus [14] = test: Increase of HDL level in cholesterol-fed male rats by FPLC method at 55 mg/kg/day relative to control; type: functional; method in brief: as §1
Rattus norvegicus [15] = test: Increase of Apolipoprotein A-I level in cholesterol-fed male rats at 55 mg/kg/day relative to control; type: functional; method in brief: as §3
[16] = molecular target: T1, Peroxisome proliferator-activated receptor delta (Homo sapiens, UniProt Q03181); test: Activity against PPAR-delta
T1 sequence (Q03181 whole entry): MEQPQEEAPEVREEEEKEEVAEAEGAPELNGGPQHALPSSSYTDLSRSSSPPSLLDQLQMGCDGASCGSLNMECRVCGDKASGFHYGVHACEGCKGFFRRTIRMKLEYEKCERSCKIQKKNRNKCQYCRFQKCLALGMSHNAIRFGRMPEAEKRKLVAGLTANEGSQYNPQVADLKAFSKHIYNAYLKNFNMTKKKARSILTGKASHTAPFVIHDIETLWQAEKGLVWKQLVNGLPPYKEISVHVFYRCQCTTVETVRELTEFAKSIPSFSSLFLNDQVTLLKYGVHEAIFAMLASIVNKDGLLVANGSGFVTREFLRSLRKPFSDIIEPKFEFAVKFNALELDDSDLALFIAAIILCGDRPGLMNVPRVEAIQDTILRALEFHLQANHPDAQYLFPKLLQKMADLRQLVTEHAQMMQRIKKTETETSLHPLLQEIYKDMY

[17] = molecular target: T2, Peroxisome proliferator-activated receptor alpha (Rattus norvegicus, UniProt P37230); test: Activity against PPAR-alpha
T2 sequence (P37230 whole entry): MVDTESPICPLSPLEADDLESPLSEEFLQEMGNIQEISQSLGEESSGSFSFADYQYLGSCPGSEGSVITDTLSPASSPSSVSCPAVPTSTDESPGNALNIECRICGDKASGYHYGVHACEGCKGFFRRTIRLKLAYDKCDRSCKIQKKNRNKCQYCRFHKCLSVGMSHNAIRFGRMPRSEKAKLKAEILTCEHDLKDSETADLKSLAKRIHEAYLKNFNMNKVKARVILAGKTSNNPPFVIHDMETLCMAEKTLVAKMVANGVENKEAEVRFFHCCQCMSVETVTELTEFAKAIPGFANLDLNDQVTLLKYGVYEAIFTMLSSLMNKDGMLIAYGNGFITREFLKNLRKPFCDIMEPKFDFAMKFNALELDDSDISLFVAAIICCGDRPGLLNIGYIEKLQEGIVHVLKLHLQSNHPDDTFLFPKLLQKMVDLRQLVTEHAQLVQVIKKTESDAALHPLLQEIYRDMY

Rattus norvegicus [18] = test: Increase of HDL level in cholesterol-fed male rats by FPLC method at 78 mg/kg/day relative to control; type: functional; method in brief: as §1
Rattus norvegicus [19] = test: Weight gain in cholesterol-fed male rats at 78 mg/kg/day relative to control; type: functional; method in brief: as §4
Rattus norvegicus [20] = test: Increase of total cholesterol level in cholesterol-fed male rats at 78 mg/kg/day relative to control; type: functional; method in brief: as §5
Rattus norvegicus [21] = test: Triglyceride level in cholesterol-fed male rats at 78 mg/kg/day relative to control; type: functional; method in brief: as §2
Rattus norvegicus [22] = test: Increase of HDL level in cholesterol-fed male rats by ultracentrifugation method at 78 mg/kg/day relative to control; type: functional
Method in brief: (§7)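 Compound given in the diet, ad libitum, to groups of six male Sprague–Dawley rats on a cholesterol diet for 8 days. Serum lipoproteins were separated by classical ultracentrifugation, and HDL cholesterol was quantitated by an enzymatic colorimetric method. Results are reported as % change relative to untreated controls, with significance at p < 0.05 versus controls.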

Rattus norvegicus [23] = test: Increase of Apolipoprotein A-I level in cholesterol-fed male rats at 78 mg/kg/day relative to control; type: functional; method in brief: as §3
Rattus norvegicus [24] = test: Weight gain in cholesterol-fed male rats at 79 mg/kg/day relative to control; type: functional; method in brief: as §4
Rattus norvegicus [25] = test: Increase of Apolipoprotein A-I level in cholesterol-fed male rats at 79 mg/kg/day relative to control; type: functional; method in brief: as §3
Rattus norvegicus [26] = test: Increase of total cholesterol level in cholesterol-fed male rats at 79 mg/kg/day relative to control; type: functional; method in brief: as §5
Rattus norvegicus [27] = test: Increase of HDL level in cholesterol-fed male rats by ultracentrifugation method at 79 mg/kg/day relative to control; type: functional; method in brief: as §7
Rattus norvegicus [28] = test: Increase of HDL level in cholesterol-fed male rats by FPLC method at 79 mg/kg/day relative to control; type: functional; method in brief: as §1
Rattus norvegicus [29] = test: Triglyceride level in cholesterol-fed male rats at 79 mg/kg/day relative to control; type: functional; method in brief: as §2
Rattus norvegicus [30] = test: Triglyceride level in cholesterol-fed male rats at 77 mg/kg/day relative to control; type: functional; method in brief: as §2
Rattus norvegicus [31] = test: Increase of Apolipoprotein A-I level in cholesterol-fed male rats at 77 mg/kg/day relative to control; type: functional; method in brief: as §3
Rattus norvegicus [32] = test: Weight gain in cholesterol-fed male rats at 77 mg/kg/day relative to control; type: functional; method in brief: as §4
Rattus norvegicus [33] = test: Increase of HDL level in cholesterol-fed male rats by ultracentrifugation method at 77 mg/kg/day relative to control; type: functional; method in brief: as §7
Rattus norvegicus [34] = test: Increase of total cholesterol level in cholesterol-fed male rats at 77 mg/kg/day relative to control; type: functional; method in brief: as §5
Rattus norvegicus [35] = test: Increase of HDL level in cholesterol-fed male rats by FPLC method at 77 mg/kg/day relative to control; type: functional; method in brief: as §1

`CCC/N=C(\S)Nc1cc(C)ccc1C` was tested, and the Activity (Rattus norvegicus [1]) was 278%, the Activity (Rattus norvegicus [2]) was -59% and the Activity (Rattus norvegicus [3]) was 72%. The Activity (Rattus norvegicus [4]) was -38%, the Activity (Rattus norvegicus [5]) was 29% and the Activity (Rattus norvegicus [6]) was 75%. For the same compound, the Activity (Rattus norvegicus [7]) was 127%.
For `CCCC/N=C(\S)Nc1cc(Cl)ccc1C`, the Activity (Rattus norvegicus [8]) was -44%, the Activity (Rattus norvegicus [9]) was 93% and the Activity (Rattus norvegicus [10]) was -53%. The Activity (Rattus norvegicus [11]) was 100%, the Activity (Rattus norvegicus [12]) was 39% and the Activity (Rattus norvegicus [13]) was 79%. The Activity (Rattus norvegicus [6]) was 44%, the Activity (Rattus norvegicus [14]) was 203% and the Activity (Rattus norvegicus [15]) was 38%.
Compound `CCC/N=C(\S)Nc1cc(Cl)ccc1C` has an EC50 [16] greater than 100 µM, an Activity (Rattus norvegicus [8]) of -54% and an EC50 [17] greater than 100 µM. The Activity (Rattus norvegicus [10]) was -78%, the Activity (Rattus norvegicus [11]) was 83% and the Activity (Rattus norvegicus [12]) was 6%. The Activity (Rattus norvegicus [14]) was 292% and the Activity (Rattus norvegicus [15]) was 54%.
Work on `CCC/N=C(\S)Nc1cc(Cl)ccc1OC` yielded an Activity (Rattus norvegicus [18]) of 97%, an Activity (Rattus norvegicus [19]) of -6% and an Activity (Rattus norvegicus [20]) of 49%. For the same compound, the Activity (Rattus norvegicus [21]) was -43%, the Activity (Rattus norvegicus [22]) was 99% and the Activity (Rattus norvegicus [23]) was 58%. For the same compound, the Activity (Rattus norvegicus [6]) was 44%.
For `CCC/N=C(\S)Nc1cc(OC)ccc1OC`, the Activity (Rattus norvegicus [24]) was 14%, the Activity (Rattus norvegicus [25]) was 19% and the Activity (Rattus norvegicus [26]) was 60%. The Activity (Rattus norvegicus [27]) was 108%, the Activity (Rattus norvegicus [28]) was 97% and the Activity (Rattus norvegicus [29]) was -23%.
`Cc1ccc(Cl)cc1/N=C(\S)NC(C)(C)C` showed an Activity (Rattus norvegicus [30]) of -31%, an Activity (Rattus norvegicus [31]) of 60% and an Activity (Rattus norvegicus [32]) of 9%. The Activity (Rattus norvegicus [33]) was 30%, the Activity (Rattus norvegicus [34]) was -15% and the Activity (Rattus norvegicus [35]) was 22%.
`Cc1ccc(Cl)cc1/N=C(\S)NCCO` gave an Activity (Rattus norvegicus [8]) of -53%, an Activity (Rattus norvegicus [10]) of -104% and an Activity (Rattus norvegicus [11]) of 75%. It also gave an Activity (Rattus norvegicus [12]) of 39%, an Activity (Rattus norvegicus [14]) of 241% and an Activity (Rattus norvegicus [15]) of 48%.
